Results on 167 variants are retold here after the RNAGym collection of RNA variant scans (doi:10.1126/science.aae0568).

B1: tRNA (parent)
chain: GUUCCGUUGGCGUAAUGGUAACGCGUCUCCCUCCUAAGGAGAAGACUGCGGGUUCGAGUCCCGUACGGAACG

This sample holds only a part of the variants without activity. Where only a bound is given, the exact number is not on record here.

The variants in this data set derive from B1. Put plainly: yeast fitness relative to wild type (ratio to wild type); higher = fitter; tRNA-Arg(CCU), competitive growth, 37 C, YPD. In short, it runs like this: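 Variants of the tRNA-Arg(CCU) gene, chemically synthesised with a 3% per-site mutation rate at 69 sites, were placed at the native genomic locus in Saccharomyces cerevisiae. The pooled strains were competed in YPD at 37°C for 24 hours in six parallel replicates. Gene amplicons from the start population and from each end population were read by 100-nucleotide paired-end sequencing. Darwinian fitness relative to wild type came from changes in genotype frequencies; genotypes needed ≥ 100 starting reads, and estimates < 0.5 were set to 0.5.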
Consider A42G C62G, for which the yeast fitness is 0.848.

With A42G C62U, the yeast fitness amounted to 0.962. The result for A42G G50C G58A A69C reads not above 0.5.

With A42G G67A G68A, the yeast fitness is not above 0.5. As to A42C C62A C66G, the yeast fitness is not above 0.5. The result for A42G A43C A70U reads 0.745. The same measure for A42G G52A: 0.648. The result for A42G G52C reads 0.574; that for A42C G50A, 0.745. Take A42C G50U: the yeast fitness turned out to be 0.781. The same measure for A42C C62G A65C: 0.544; for A42U C55A A65C: 0.538.

Regarding A42C G48C C49A, the yeast fitness is not above 0.5. The same measure for A42U C61A C62A G63A: 0.748. The same measure for A42G U54C: 0.815; for A42G U54A: 0.612; for A42C G52A: 0.676. Take A42U A45C A70C: the yeast fitness turned out to be 0.721. The result for A42G A65C reads 0.755; that for A42G A65U, 0.689; that for A42G A45C G48C C66U, not above 0.5. The result for A42U A43C C49A reads not above 0.5; that for A42G G56A G63C, 0.51; that for A42U A45C A69C, 0.67. With A42G A43U G44C A65C, the yeast fitness was not above 0.5.

As to A42G G44A, the yeast fitness stood at 0.962. As for A42C U47C, the yeast fitness was 1.09. The same measure for A42U A45C C55U A69C: not above 0.5. Consider A42C G50C G56A, for which the yeast fitness is not above 0.5. The result for A42G A45C reads 0.856; that for A42U A57C A69C, not above 0.5; that for A42G A57C C61G, 0.708. The result for A42U A57U G58C reads 0.542; that for A42U C60U, 0.769. Take A42U C60G: the yeast fitness turned out to be 0.579. The result for A42G C60A C62A reads not above 0.5; that for A42C C62G G67C, not above 0.5. The same measure for A42C U64C: 0.882; for A42G A43G: 0.766; for A42G U47G: 0.771. The same measure for A42G U47C: 0.959; for A42U A57C C61U G67C: not above 0.5. As for A42G G63C, the yeast fitness was found to be 0.69.

As for A42C G51A A65U G68A, the yeast fitness is not above 0.5. The same measure for A42C C55U C66U: 0.504; for A42C G67U: 0.811; for A42C G67C: 0.829. The same measure for A42U A57C C61U A65U: 0.58. The same measure for A42U C62A: 0.636. As to A42G G56C, the yeast fitness came out at 0.595. The result for A42G G48A G68C A70U reads not above 0.5; that for A42G C49U A70U, 0.711.

For the variant A42G C62U G68A, the yeast fitness stood at 0.79. As for A42U A43U, the yeast fitness amounted to 1.01.

For the variant A42G U47A U53C, the yeast fitness is not above 0.5.

On to A42U A57U C62U, for which the yeast fitness came out at 0.529. As for A42U A43G G52C, the yeast fitness is not above 0.5. In the case of A42C G67C A70U, the yeast fitness amounted to 0.505.

For the variant A42G C66G G67C, the yeast fitness was not above 0.5. For A42C G63U, the yeast fitness stood at 0.72.

As to A42C G63A, the yeast fitness was determined as 0.818. The same measure for A42C U47A G52A: not above 0.5; for A42G C55A: 0.607.

Regarding A42U C46U C62U, the yeast fitness came out at 0.89. The result for A42G G67A reads 0.747.

Take A42G G67C: the yeast fitness was 0.947. Turning to A42C G68C A69U, the yeast fitness is not above 0.5. Turning to A42U A69U, the yeast fitness is 1.02.

As for A42G G44C A45G, the yeast fitness is 0.723. In the case of A42G C66G, the yeast fitness was determined as 0.808. The same measure for A42G C66U: 0.814; for A42U A43G G48C U53A: 0.566.

Regarding A42C C46G G67C, the yeast fitness worked out at 0.612. Consider A42G G52C C62A, for which the yeast fitness was not above 0.5. The same measure for A42G C60A: 0.512. The same measure for A42C G48A: 1.07; for A42C G48C: 0.763; for A42U A57G C62A U64G C66G: not above 0.5.

Consider A42U A45C, for which the yeast fitness worked out at 1.17. The result for A42G A69U reads 0.959; that for A42G A69G, 0.749; that for A42U C46G, 1.12. The result for A42U C62U A70C reads 0.594; that for A42U A43U A57G A70U, 0.574; that for A42G G48C, 0.741.

With A42U A45U A69C, the yeast fitness stood at 0.656. The result for A42G A43G A45U reads 0.722; that for A42U C62U A65C, 0.526. The result for A42G C61A G67A reads not above 0.5; that for A42U C49A G56C A65G, not above 0.5; that for A42C C46U, 0.969. The same measure for A42C C49A: 0.62. Take A42C C49G: the yeast fitness turned out to be 0.759. The result for A42G G58C reads 0.906; that for A42C C61G, 0.721; that for A42G G44C A57C, not above 0.5. For the variant A42G A43U U47G C61G G67A, the yeast fitness is not above 0.5.

On to A42C U64C A70U, for which the yeast fitness stood at 1.12.

On to A42C G44A U53A, for which the yeast fitness was not above 0.5. In the case of A42G U54C A65U, the yeast fitness was not above 0.5.

With A42G G50C, the yeast fitness was 0.634. The same measure for A42U C55A: 0.584; for A42G C49U C66A: not above 0.5. The same measure for A42U A70G: 1. The result for A42U A70C reads 1.01. A42U A70U: the yeast fitness amounted to 0.919. The same measure for A42G A45G A65U: 0.635; for A42C C46G G52A: not above 0.5.

For A42U A45U C49G, the yeast fitness came to 0.526.

For A42C G56C, the yeast fitness stood at 0.649. The same measure for A42G A45U G50C: not above 0.5; for A42G A43C A69G: 0.835. The same measure for A42G G51A A57C U59C C60U: not above 0.5. The result for A42U A57U C61G reads not above 0.5; that for A42U A65U, 0.741; that for A42U A65G, 1.01. With A42G C49G U54C, the yeast fitness came out at 0.536.

For the variant A42G G67C A70C, the yeast fitness was not above 0.5.

As for A42C G51C, the yeast fitness was determined as 0.553. The result for A42G A45G C46U reads 0.726. Regarding A42C C55A U59C, the yeast fitness amounted to 0.661.

A42U A43C U64C G68C: the yeast fitness is not above 0.5. The same measure for A42G G68A: 0.728.

On to A42G G68U, for which the yeast fitness is 0.834. A42G U47A C55U A57C: the yeast fitness was 0.631.

For A42G U59G U64C C66G, the yeast fitness is not above 0.5. Turning to A42C G52A G56C, the yeast fitness is not above 0.5. The result for A42G C61G C66A reads not above 0.5; that for A42U A43G G52C C60A, not above 0.5. As to A42G G44C A65C, the yeast fitness came to 0.563.

In the case of A42U A45U C46U C66A, the yeast fitness was not above 0.5. The result for A42G A45U C66U reads 0.684; that for A42G A43U U54A, not above 0.5; that for A42G G50C A69C, not above 0.5.

In the case of A42G U47A C66U, the yeast fitness amounted to 0.567. The same measure for A42G A57C U59C C61U: not above 0.5; for A42C U47G C49U: not above 0.5; for A42U A65G A69C: 0.595.

In the case of A42C U53A, the yeast fitness stood at 0.626. The result for A42C G50C C66U reads 0.534; that for A42U C62G G63C A65U, not above 0.5.

Turning to A42G G52C G58C, the yeast fitness is not above 0.5. The result for A42C C62G reads 0.704. The same measure for A42G A70C: 0.853; for A42G A70G: 0.693. The same measure for A42U A43G C61A: 0.723; for A42G G51U A57U G67A: not above 0.5; for A42G C46A G68A A70U: 0.568.

A42C C66A: the yeast fitness was 0.688. The same measure for A42C C66G: 0.684.

As to A42C C49A G67C, the yeast fitness was not above 0.5. The result for A42G G48A C61G reads not above 0.5. Turning to A42U A65C G67U, the yeast fitness was not above 0.5. The result for A42C C55U C62U reads 0.509; that for A42C C60A, 0.672.

In the case of A42C C60G, the yeast fitness amounted to 0.608. The result for A42C G48A C62U reads 1.03; that for A42G C46U G52C C61A, not above 0.5. The result for A42G A43G C49U reads 0.556. The same measure for A42C G58C: 0.975; for A42C G68C: 0.657; for A42U C62A A65U: 0.604.

Turning to A42U C61G, the yeast fitness was 0.686.

As for A42U C61A, the yeast fitness is 0.683. The result for A42C U59C reads 0.901; that for A42G G52C A65U, not above 0.5. In the case of A42G G52C C66U G68A, the yeast fitness was not above 0.5.
